Results from different studies.
Target: Aurora kinase B (AURKB, Homo sapiens, UniProt Q96GD4)

| Compound | test | conditions | endpoint | value |
| --- | --- | --- | --- | --- |
| C#Cc1cccc(Nc2ncnc3cc(OCCOC)c(OCCOC)cc23)c1 | enzyme activity, inhibitor | 0.5 µM | activity vs control | 74.7% |
| COc1cccc(CNC(=O)c2nc3scc(COCc4ccc(C(=O)O)cc4)c3c(=O)[nH]2)c1 | cell-free assay, competition with immobilised ligand | 1 µM | remaining binding | 71.3% |
| Cc1ccc(NC(=O)c2ccc(C)c(C(F)(F)F)c2)cc1C#Cc1nn(C2CCC(O)CC2)c2ncnc(N)c12 (centres unmarked) | cell-free assay, inhibitor | 10 µM | remaining signal | 475% |
| COc1cc2c(Nc3ccc(Br)cc3F)ncnc2cc1OCC1CCN(C)CC1 | cell-free assay | 0.5 µM | remaining signal | 95.5% |
| O=C(Nc1cccc(Nc2ncc(Br)c(NCCc3cnc[nH]3)n2)c1)N1CCCC1 | enzyme activity, inhibitor, radiometric | 1 µM | remaining activity | 2% |
| CN(C)C1CCN(CC#Cc2nn(C3CCCC3)c3nc(NCc4ccccc4)ncc23)C1 (centres unmarked) | enzyme activity, inhibitor, FRET | 0.1 µM | inhibition | 8% |
| Cc1nn(CC(F)(F)F)cc1Nc1ncc(C2CC2)c(NCCc2c[nH]cn2)n1 | enzyme activity, inhibitor, radiometric | 1 µM | remaining activity | 82% |
| Cc1cc(NC(=O)c2cccc3cc(-c4cccc5[nH]nc(N)c45)ccc23)ccc1F | enzyme activity, inhibitor | 0.1 µM | activity vs control | 12% |
| COc1cc(/C=C/C(=O)CC(=O)/C=C/c2ccc(O)c(OC)c2)ccc1O | enzyme activity, inhibitor | 1 µM | activity vs control | 79% |
| CCC(=O)N[C@@H]1CC[C@H](C(=O)N(C)c2ccc(-c3nc4ccccc4o3)cc2)C1 | cell-free assay, competition with immobilised ligand | 1 µM | remaining binding | 96% |
| Cc1nn(CC(F)(F)F)cc1Nc1ncc(C2CC2)c(NCCCNC(=O)C2CCC2)n1 | enzyme activity, inhibitor, radiometric | 1 µM | remaining activity | 102% |
| c1ccc(N2CCN(Cc3nc4ccccc4[nH]3)CC2)nc1 | cell-free assay, competition with immobilised ligand | 1 µM | remaining binding | 18% |
| Cc1nn(CC(F)(F)F)cc1Nc1ncc(Br)c(NCCc2cnc[nH]2)n1 | enzyme activity, inhibitor, radiometric | 1 µM | remaining activity | 22% |
| CCc1ccccc1C(=O)Nc1n[nH]c2c(C)c(F)c(C3C(C#N)=C(C)N(C)C(C)=C3C#N)cc12 | cell-free assay, competition with immobilised ligand | 1 µM | remaining binding | 88% |
| Cc1cc(Nc2cc3ncccc3c(N[C@@H]3C[C@H]4CC[C@@H](C3)N4CCC#N)n2)n[nH]1 | enzyme activity, inhibitor | 1 µM | inhibition | 80% |
| CCN(CC)CCNC(=O)c1c(C)[nH]c(/C=C2\C(=O)Nc3ccc(F)cc32)c1C | cell-free assay | 0.5 µM | remaining signal | 48.7% |
| C[C@H](c1cccc(C#N)c1)n1cc(Cl)cc(C(N)=O)c1=N | cell-free assay, competition with immobilised ligand | 1 µM | remaining binding | 100% |
| COc1cc2nccc(Oc3ccc(NC(=O)c4c5n(n(-c6ccc(F)cc6)c4=O)CCCC5)cc3)c2cc1OC | enzyme activity, inhibitor | 0.1 µM | inhibition | 60% |
| CN(C(=O)c1ccccc1)c1cc(N(C)c2ccc3c(c2)CCc2ccc(C(=O)NCCN4CCOCC4)cc2C3=O)ccc1F | cell-free assay, competition with immobilised ligand | 1 µM | remaining binding | 100% |
| CS(=O)(=O)Nc1cccc(-c2csc(NC(=O)CSc3nc4nccnc4c(=O)n3CCc3ccccc3)n2)c1 | enzyme activity, inhibitor | 10 µM | inhibition | -11% |
